Laboratory results published in ChEMBL document CHEMBL3244152, “Pivaloyl esters of N,N-dialkylated dopamine congeners. Central dopamine-receptor stimulating activity” (1978).
Calls of active or inactive are those of the source. The calls are words filed in the database; no cut-off is given here.

Legend:
[1] = test system: Rattus norvegicus; test: Stimulation of dopamine receptor in sc dosed Sprague-Dawley rat assessed as reduction in Dopa accumulation in limbic forebrain by spectrofluorimetry; format: functional; conditions: Limbic system, read-out: ID50 (the source's name)
Method in brief: (§1)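 Pooled regions from two brains went to perchloric acid extraction, cation exchange and Dopa spectrofluorimetry. Dose giving 50% Dopa decrease came from least-squares double-reciprocal plots (1/% change vs 1/dose).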

[2] = test system: Rattus norvegicus; test: Stimulation of dopamine receptor in sc dosed Sprague-Dawley rat assessed as reduction in Dopa accumulation in straitum by spectrofluorimetry; format: functional; conditions: read-out: ID50 (the source's name); method in brief: as §1
[3] = test system: Rattus norvegicus; test: Effect on motor activity in reserpinized Sprague-Dawley rat assessed as stereotyped movements at 20 umolkg, sc measured every 5 mins for 2 hrs by motility meter method; format: functional, organism-based
Method in brief: (§2)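 Male Sprague-Dawley rats (200–350 g) were given reserpine 10 mg/kg ip 6 h before testing. Drug in 0.9% saline (neutral pH, 10 mL/kg) was given at 20 μmol/kg sc in the neck or 200 μmol/kg po by stomach tube. Rats were caged singly in motility meters at once, with counts recorded per 5-min period over 2 h; means n = 4-5.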

[4] = test system: Rattus norvegicus; test: Effect on motor activity in reserpinized Sprague-Dawley rat assessed as stereotyped movements at 200 umolkg, po measured every 5 mins for 2 hrs by motility meter method; format: functional, organism-based; method in brief: as §2
[5] = test system: Rattus norvegicus; test: Effect on motor activity in reserpinized Sprague-Dawley rat assessed as stereotyped movements at 2 umolkg, sc measured every 5 mins for 2 hrs by motility meter method; format: functional, organism-based
Method in brief: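 Male Sprague-Dawley rats (200–350 g) given reserpine 10 mg/kg ip 6 h before testing. Drug dissolved in saline (0.9%), neutral pH, 10 mL/kg, injected sc in the neck. Each rat then placed alone in a test cage inside a motility meter. Counts were recorded per 5-min period for 2 h, with gross behavior watched through a mirror. Means, n = 4-5.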

[6] = test system: Rattus norvegicus; test: Stimulation of dopamine receptor in Sprague-Dawley rat assessed as reduction in Dopa accumulation in at 1 mg/kg, sc by spectrofluorimetry; format: functional, organism-based; set-up: dose 1 mg/kg
[7] = test system: Rattus norvegicus; test: Effect on motor activity in reserpinized Sprague-Dawley rat assessed as stereotyped movements at 20 umolkg, sc measured up to 10 mins by motility meter method; format: functional, organism-based; method in brief: as §2

SMILES | ED50 [1] [µmol/kg] | ED50 [2] [µmol/kg] | Activity [3] | Activity [4] | Activity [5] | Activity [6] | Activity [7]
CCCN(CCC)CCc1cccc(O)c1 | 5.7 | 1.8 | Active | inactive |  |  | 
CCCN(CCC)CCc1cccc(OC)c1 | > 45 | > 45 | inactive | inactive |  |  | 
CCN(CC)CCc1ccc(OC(=O)C(C)(C)C)c(OC(=O)C(C)(C)C)c1 | > 27 | > 27 | inactive | inactive |  |  | 
CCCCN(CCCC)CCc1ccc(OC(=O)C(C)(C)C)c(OC(=O)C(C)(C)C)c1 | > 180 | > 180 | inactive | inactive |  |  | 
CN1CCc2cccc3c2[C@H]1Cc1ccc(OC(=O)C(C)(C)C)c(OC(=O)C(C)(C)C)c1-3 |  |  |  |  | Active |  | 
CC(N)Cc1ccccc1 (configuration not stated) |  |  |  |  |  | inactive | 
CCCN(CCC)CCc1ccc(O)c(O)c1 | 25 | 20 |  | inactive |  |  | 
CN(C)CCc1ccc(OC(=O)C(C)(C)C)c(OC(=O)C(C)(C)C)c1 | > 45 | > 45 | inactive | inactive |  |  | 
CCCN(CCC)CCc1ccc(OC(=O)C(C)(C)C)c(OC(=O)C(C)(C)C)c1 | 28 | 33 | Active | inactive |  |  | 
CCCN(CCC)CCc1cccc(OC(=O)C(C)(C)C)c1 | 2.7 | 1.8 | Active | inactive |  |  | inactive
CN1CCc2cccc3c2[C@H]1Cc1ccc(O)c(O)c1-3 [APOMORPHINE] | 0.23 | 0.23 |  |  | Active |  | 
